Calls of active or inactive are those of the source. Cut-off read from the data, not from the text of the source, unless noted: active = inhibition above about 30%; inactive = the rest.
How the values were obtained:
[1] = HUVEC growth inhibition – cell-based, human, primary screen (AID 575;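 active = viability at or below 30% in both replicate assays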;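 note: 100% = median of untreated cell wells with 0.1% DMSO on each plate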); conditions: HUVEC proliferation, CellTiter-Glo luminescence, 72 h; at 10 µM; stronger effect = lower value
Summary of the method: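 Assay system: Primary human umbilical vein endothelial cells | Quantity: 1250 cells per well | Medium: Supplemented EBM, 2% fetal bovine serum | Detection: CellTiter-Glo luminescence measuring cellular ATP | Read-out: % viability vs DMSO wells | Plate: Collagen-coated 384-well format | Times: 72 h exposure, 37 °C, 5% CO2, 30 min RT equilibration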

[2] = growth inhibitors of H69AR lung tumor, primary screen, human, duplicate replicates (AID 580;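 active = viability at or under a set limit in both replicates, limit being median viability minus 3 SD, cut at about 48% in these data, passing the limit was not always enough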;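 note: 100% = mean luminescence of untreated wells and 0% = no signal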); conditions: H69AR lung tumor cells viability, ATP luminescence, 72 h; at 10 µM; stronger effect = lower value
[3] = reversal of MRP1-mediated doxorubicin resistance, pilot screen, H69AR cells, doxorubicin co-treatment (AID 601;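 active = viability loss from added drug above about 55%, and viability with drug at most 40%, in both replicates, limit read from the data, passing the limit was not always enough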); conditions: CellTiter-Glo, 72 h, at 10 µM; for differential viability (reversal): stronger effect = higher value
[4] = 384-well plate pilot, post-Golgi transport modulator project, inhibition of yeast transport mutant growth (AID 636; in the data active = inhibition above about 31%); conditions: absorbance 615 nm, about 18 h, stronger effect = higher value
[5] = growth suppression of yeast trafficking mutant, preliminary HTS, modulators of trafficking downstream of Golgi apparatus project, 1536-format plate, OD 615 nm (AID 637); conditions: yeast transport mutant growth, absorbance 615 nm, 18 h; stronger effect = higher value
[6] = H69AR cells + 2 uM doxorubicin, measured here: viability with 2 uM doxorubicin, stronger effect = lower value
[7] = H69AR cells, compound alone cytotoxicity

SMILES | viability [1] | viability [2] | differential viability (reversal) ([3]; H69AR cells + 2 uM doxorubicin) | viability [3, 6] | viability [3, 7] | inhibition [4] | inhibition [5]
CC1CCN(C(=O)c2ccc(C(=O)N3CCC(C)CC3)cc2)CC1 | 87.3% (inactive) | 101% (inactive) | 5.22% (inactive) | 95.4% | 101% | -0.66% (inactive) | 0.48% (inactive)
CCOc1ccccc1N1C(=O)CC(Sc2ncccc2C(=O)O)C1=O (centres undefined) | 97% (inactive) | 99.9% (inactive) | 12.7% (inactive) | 87.2% | 99.9% | -3.29% (inactive) | 1.59% (inactive)
O=C(Nc1nc(-c2ccc(S(=O)(=O)N3CCCC3)cc2)cs1)C1COc2ccccc2O1 (centres undefined) | 79.1% (inactive) | 90.3% (inactive) | -1.52% (inactive) | 91.8% | 90.3% | -3.73% (inactive) | -6.83% (inactive)
CCNc1oc(COc2ccccc2F)nc1C#N | 89.8% (inactive) | 100% (inactive) | 22.9% (inactive) | 77.4% | 100% | -2.6% (inactive) | 1.43% (inactive)
COC(=O)c1ccc(CN(c2ccccc2OC)S(=O)(=O)c2cccs2)o1 | 98.8% (inactive) | 86.2% (inactive) | -15.4% (inactive) | 102% | 86.2% | -6.88% (inactive) | -7.14% (inactive)
COc1ccccc1NC(=O)N1CCN(c2ccccc2F)CC1 | 108% (inactive) | 93.8% (inactive) | 19.5% (inactive) | 74.3% | 93.8% | -5.87% (inactive) | 1.11% (inactive)
CC(=O)c1cc(-c2ccccc2)n(CC(=O)N2CCC(N3CCCCC3)CC2)c1C | 85.3% (inactive) | 82.7% (inactive) | -2.33% (inactive) | 85.1% | 82.7% | -2.73% (inactive) | 0.63% (inactive)
CS(=O)(=O)N1CCC(C(=O)NCCC2=CCCCC2)CC1 | 99.7% (inactive) | 99.9% (inactive) | 20.4% (inactive) | 79.6% | 99.9% | -5.73% (inactive) | -1.11% (inactive)
Cc1ccccc1NC(=O)C1CCC(C)(C(=O)O)C1(C)C (centres undefined) | 92.7% (inactive) | 99.8% (inactive) | 0.94% (inactive) | 98.8% | 99.8% | -0.78% (inactive) | -7.3% (inactive)
O=C(CCn1c(=O)c2sccc2n(CC(=O)NCc2ccco2)c1=O)NCc1ccccc1 | 93.6% (inactive) | 96.9% (inactive) | 4.46% (inactive) | 92.5% | 96.9% | -0.65% (inactive) | -1.59% (inactive)
CN(C)C(CNc1nnnn1-c1ccccc1)c1ccco1 (centres undefined) | 79.2% (inactive) | 77.4% (inactive) | 5% (inactive) | 72.4% | 77.4% | -3.77% (inactive) | 1.11% (inactive)
COc1cccc(CN(C(=O)c2cc3ccccc3oc2=O)C2CC2)c1 | 99.1% (inactive) | 102% (inactive) | 5.67% (inactive) | 96.1% | 102% | -0.13% (inactive) | 0% (inactive)
COCCOC(=O)C1=C(C)NC(=O)CC1c1cc2c(cc1Br)OCO2 (centres undefined) | 89.4% (inactive) | 97.4% (inactive) | 25.1% (inactive) | 72.4% | 97.4% | -4.67% (inactive) | 2.86% (inactive)
Cc1cccc(NC(=O)CCn2ccnc2C)c1 | 98.8% (inactive) | 92.3% (inactive) | 3.98% (inactive) | 88.4% | 92.3% | -1.95% (inactive) | 0.79% (inactive)
O=C(NC1CC2CCC1C2)C1COc2ccccc2O1 (centres undefined) | 100% (inactive) | 87.9% (inactive) | 4.5% (inactive) | 83.4% | 87.9% | -3.55% (inactive) | -2.38% (inactive)
CCOC(=O)C1CCCN(c2nc3ccccc3nc2C(C#N)C(=O)NCc2ccccc2)C1 (centres undefined) | 80.6% (inactive) | 86.2% (inactive) | 0.385% (inactive) | 85.8% | 86.2% | -3.95% (inactive) | -1.27% (inactive)
CCOC(=O)c1cccc(NC(=O)CCn2nnc3ccccc32)c1 | 89.9% (inactive) | 98.6% (inactive) | 9.72% (inactive) | 88.9% | 98.6% | -2.5% (inactive) | 0.48% (inactive)
COCC(=O)NC(c1ccccc1)c1ccccc1 | 86.1% (inactive) | 89.5% (inactive) | 12.2% (inactive) | 77.3% | 89.5% | -5.84% (inactive) | 3.81% (inactive)
O=C(Nc1nnc(CCN2CCCCC2)s1)C1CCCCC1 | 93.4% (inactive) | 91.9% (inactive) | 7.11% (inactive) | 84.7% | 91.9% | -5.73% (inactive) | 4.76% (inactive)

SMILES | viability [1] | viability [2] | differential viability (reversal) ([3]; H69AR cells + 2 uM doxorubicin) | viability [3, 6] | viability [3, 7] | inhibition [4] | inhibition [5]
O=C(c1ccc(S(=O)(=O)N2CCOCC2)cc1)N1CCc2ccccc2C1 | 98.1% (inactive) | 91.1% (inactive) | 2.92% (inactive) | 88.2% | 91.1% | -2.37% (inactive) | 9.37% (inactive)
Cc1ccc(-c2nc(-c3cccnc3)no2)c(C)c1 | 78.9% (inactive) | 90.1% (inactive) | -0.56% (inactive) | 90.7% | 90.1% | -6.49% (inactive) | -9.52% (inactive)
Cc1ccc2[nH]c(=O)c(CN(CCc3ccccc3)Cc3nnnn3CC3CCCO3)cc2c1 (centres undefined) | 77.1% (inactive) | 78.5% (inactive) | 0.205% (inactive) | 78.3% | 78.5% | 1.45% (inactive) | -5.87% (inactive)
CS(=O)(=O)N(CC(=O)NC1CC1)c1cccc(F)c1 | 86.5% (inactive) | 90% (inactive) | 5.87% (inactive) | 84.1% | 90% | -5.19% (inactive) | 0% (inactive)
Cc1ccc(CCSCC(=O)O)cn1 | 109% (inactive) | 101% (inactive) | 2.9% (inactive) | 98.3% | 101% | -2.4% (inactive) | 0.16% (inactive)
COc1cccc(C(=O)Nc2cnc(NC(=O)c3ccco3)cc2C)c1 | 103% (inactive) | 86.6% (inactive) | 8.55% (inactive) | 78.1% | 86.6% | -2.21% (inactive) | -4.44% (inactive)
CCOC(=O)c1ccc(NS(=O)(=O)c2ccc(SC)cc2)cc1 | 99% (inactive) | 108% (inactive) | 10.8% (inactive) | 97.4% | 108% | -7.11% (inactive) | -3.81% (inactive)
O=C(CCCNS(=O)(=O)c1ccccc1)NCc1ccco1 | 94.5% (inactive) | 99.3% (inactive) | 6.58% (inactive) | 92.7% | 99.3% | -4.67% (inactive) | 1.9% (inactive)
c1ccc2c(c1)C(=Nn1cnnc1)c1ccccc1-2 | 92.3% (inactive) | 92.4% (inactive) | -4.35% (inactive) | 96.7% | 92.4% | -0.39% (inactive) | -3.02% (inactive)
CC(=O)c1cccc(NS(=O)(=O)c2ccc3c(c2)oc(=O)n3C)c1 | 92.4% (inactive) | 106% (inactive) | 8.94% (inactive) | 96.7% | 106% | -2.67% (inactive) | -1.9% (inactive)
O=C(CCCn1c(=O)c2sccc2n(Cc2ccc(F)cc2)c1=O)NCc1ccco1 | 51.1% (inactive) | 27.4% (active) | -52% (inactive) | 79.4% | 27.4% | -0.39% (inactive) | -4.44% (inactive)
COc1cccc(C(=O)Nc2ccc(NC(=O)C(C)(C)C)cn2)c1 | 96% (inactive) | 76.2% (inactive) | 2.62% (inactive) | 73.5% | 76.2% | 2.34% (inactive) | -0.48% (inactive)
Cc1noc(C)c1COc1cccc(C(=O)Oc2ccc3c(c2)OCO3)c1 | 88.8% (inactive) | 79.5% (inactive) | -5.05% (inactive) | 84.5% | 79.5% | -4.81% (inactive) | 1.75% (inactive)
CCc1ccc2[nH]c(=O)c(C(c3nnnn3CC3CCCO3)N3CCCc4ccccc43)cc2c1 (centres undefined) | 88.5% (inactive) | 91.8% (inactive) | -6.4% (inactive) | 98.2% | 91.8% | -7.2% (inactive) | -1.9% (inactive)
CCSc1nc(-c2ccc(OC)cc2)ccc1C#N | 65.8% (inactive) | 66.5% (inactive) | -19.8% (inactive) | 86.3% | 66.5% | -1.69% (inactive) | -1.27% (inactive)
CN(C)C(=O)C12CCC(C)(c3nc4ccccc4nc31)C2(C)C (centres undefined) | 105% (inactive) | 88.8% (inactive) | 2.95% (inactive) | 85.8% | 88.8% | 3.03% (inactive) | -4.6% (inactive)
CCCCCn1c(CN(C)Cc2ccccc2)nc2c1c(=O)n(C)c(=O)n2C | 85.8% (inactive) | 79.8% (inactive) | 11.4% (inactive) | 68.3% | 79.8% | 1.45% (inactive) | 4.76% (inactive)
CCCn1nc(CC(=O)O)c2ccccc2c1=O | 98.2% (inactive) | 103% (inactive) | 8.11% (inactive) | 94.7% | 103% | -6.27% (inactive) | -3.02% (inactive)

— PubChem BioAssay
